# Data published in PMC3374877 (Chembiochem, 2011).
# “Also recorded” adds a separate entry of the source. Bridges are numbered along the chain shown (N, C = ends). Where no end group is shown, it is not given here.
# Columns and labels:
# TLR4 = details: read-out: KD of full-length MD2 binding to TLR4; cited from earlier work
# [1] = tested on: TLR4 (RAW 264.7 macrophage cells); experiment: Nitric oxide production in RAW 264.7 macrophages, LPS-induced TLR4 activation; type: cell-based; details: 50 μM peptide, LPS 50 ng/ml
# How it was run: (§1)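 RAW 264.7 macrophages were stimulated with the TLR-specific ligand in the presence or absence of 50 μM peptide. Nitric oxide production was the read-out of pathway activation.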
# [2] = molecular target: extracellular construct (a.a. 1–632) of human TLR4 (Homo sapiens, UniProt O00206); type: binding; details: fluorescence polarization
# Chain of extracellular construct (a.a. 1–632) of human TLR4 (O00206 24-632): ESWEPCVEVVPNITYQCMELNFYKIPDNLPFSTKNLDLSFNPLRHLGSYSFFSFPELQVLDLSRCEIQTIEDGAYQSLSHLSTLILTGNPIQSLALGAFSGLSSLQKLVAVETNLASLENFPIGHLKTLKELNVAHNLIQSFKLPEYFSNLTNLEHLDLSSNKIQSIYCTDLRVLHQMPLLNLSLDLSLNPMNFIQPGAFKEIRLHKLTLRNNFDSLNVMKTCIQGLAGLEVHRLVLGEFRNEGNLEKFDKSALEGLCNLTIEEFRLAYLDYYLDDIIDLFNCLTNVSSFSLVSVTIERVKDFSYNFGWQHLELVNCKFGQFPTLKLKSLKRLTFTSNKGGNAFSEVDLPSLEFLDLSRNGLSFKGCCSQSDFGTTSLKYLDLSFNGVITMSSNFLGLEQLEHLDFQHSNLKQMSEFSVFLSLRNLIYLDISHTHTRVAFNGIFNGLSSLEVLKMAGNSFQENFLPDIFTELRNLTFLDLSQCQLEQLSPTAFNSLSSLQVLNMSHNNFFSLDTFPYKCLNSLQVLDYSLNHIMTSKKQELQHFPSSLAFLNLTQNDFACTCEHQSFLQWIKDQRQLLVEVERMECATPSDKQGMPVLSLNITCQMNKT
# [3] = tested on: TLR1/TLR2 (RAW 264.7 macrophage cells); type: cell-based; details: 50 μM peptide, Pam3CSK4 250 ng/ml
# How it was run: as §1
# [4] = tested on: TLR2/TLR6 (RAW 264.7 macrophage cells); type: cell-based; details: 50 μM peptide, PGN 50 μg/ml
# How it was run: as §1
# [5] = tested on: rats subjected to CCI of the sciatic nerve; experiment: Chronic constriction injury; type: in vivo; details: rat CCI; intrathecal; summary in words
# How it was run: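 Rats underwent chronic constriction injury and were tested at baseline, then on days 4 and 11 after surgery to confirm allodynia. After a pre-drug assessment, peptide was delivered intrathecally into the peri-spinal cerebrospinal fluid by the lumbar approach, at approximately 250 μM final in the intrathecal space. Vehicle was saline. Allodynia was reassessed 1, 3 and 24 h after injection.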
# HEK 293 cells = experiment: Cytotoxicity, trypan blue staining, HEK 293 cells; type: cell-based
# BV2 cells = experiment: Cytotoxicity, trypan blue staining, BV2 cells; type: cell-based
# RAW 264.7 cells = experiment: Cytotoxicity, trypan blue staining, RAW 264.7 cells; type: cell-based
# whole human blood = experiment: Haemolysis in whole human blood; type: cell-based; details: concentrations up to 500 μM
# rats = experiment: Behavioural observation after peptide injection; type: in vivo, rat; details: rats of the CCI test; intrathecal injection of peptide stock solutions
# TLR4/MD2 complex = details: previously reported; cited from earlier work
Substance,Kd (TLR4) [nM],inhibition of TLR4 signalling (NO production) [1],"binding activity toward TLR4 (change in polarization) ([2]; TLR4 titrated, in words)",maximum polarization value ([2]; plateau upon addition of TLR4),inhibition of TLR1/2 signalling (NO production) [3],inhibition of TLR2/TLR6 signalling (NO production) [4],suppression of neuropathic pain in vivo (summary statement) [5],cytotoxicity (HEK 293 cells),cytotoxicity (BV2 cells),cytotoxicity (RAW 264.7 cells),haemolysis (whole human blood),abnormal behaviours after injection (rats),"inhibition of TLR4 signalling, LPS antagonism (TLR4/MD2 complex)"
"full-length MD2: myeloid differentiation factor 2, accessory protein required for TLR4 activation",12,–,–,–,–,–,–,–,–,–,–,–,–
CRGSAAAYSFCAALAGA (disulfide 1-11 (inferred)) [MD2-III],–,no inhibition on the TLR4 signaling; also recorded: no inhibitory effect on the TLR4 signaling,–,–,–,–,–,–,–,–,–,–,–
CRGSDDDYSFCRALKGE (disulfide 1-11 (inferred)) [MD2-I],–,significant reduced signals of LPS-induced TLR4 activation; also recorded: selectively inhibits the NO production induced by LPS,robust increase,approximately 0.25,negligible inhibitory effects; also recorded: without affecting other homologous TLRs,negligible inhibitory effects; also recorded: without affecting other homologous TLRs,moderate potency in an animal model; also recorded: able to suppress neuropathic pain in animal models; also recorded: could suppress neuropathic pain in vivo,little cytotoxicity,little cytotoxicity,little cytotoxicity,does not induce haemolysis,no abnormal behaviours were observed,"abolishes TLR4 signalling by antagonizing its native ligand, lipopolysaccharide (LPS), binding to the TLR4/MD2 complex"
